What was measured:
[1] = PK and tissue distribution assay, single oral dose; assay type: in vivo, BALB/c mice; conditions: for concentration at 4 h: BALB/c, mouse, po, 25 mg/kg
[2] = Microsomal stability assay, human liver microsomes; assay type: in vitro ADME; conditions: for Clhep (hepatic clearance), Human: predicted from Clint, Qh 21 mL/min/kg
[3] = Microsomal stability assay, mouse liver microsomes; assay type: in vitro ADME, mouse (male CD-1); conditions: for Clhep (hepatic clearance), Mouse: predicted from Clint, Qh 90 mL/min/kg
[4] = Microsomal stability assay, rat liver microsomes; assay type: in vitro ADME, rat (male Sprague-Dawley); conditions: for Clhep (hepatic clearance), Rat: predicted from Clint, Qh 70 mL/min/kg
Y strain T. cruzi CYP51A [5] = test: CYP51 activity inhibition; assay type: biochemical, Trypanosoma cruzi; conditions: Figure S1
How it was run: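 Y-strain T. cruzi CYP51A was expressed in E. coli and purified. Substrate was [3-3H]eburicol at 50 μM final and test compound at 1.1 μM final. After 60 s preincubation at 37 °C, 100 μM NADPH started the reaction. It ran 60 min, EtOAc extraction stopped it, and % inhibition was measured in triplicate, mean ± SD.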

[6] = Mouse acute toxicity assay; assay type: in vivo; conditions: single oral dose 200 mg/kg, mice n=3, 48 h
L. infantum CYP51 = L. infantum CYP51 (Leishmania infantum, UniProt A2TEF2); test: Spectral titration; assay type: binding; conditions: 0.5 μM CYP51, inhibitor 0.1–1 μM
Y strain T. cruzi CYP51A [7] = test: Spectral titration; assay type: binding, Trypanosoma cruzi; conditions: 0.5 μM CYP51, inhibitor 0.1–1 μM
How it was run: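 Y-strain T. cruzi CYP51A was expressed in E. coli and purified. It was titrated at 0.5 μM with test compound (0.1–1 μM) in 5 cm pathlength cuvettes. Difference spectra were read as Δ(A430−A411). Apparent dissociation constants came from nonlinear fits of absorbance change versus ligand concentration to the Morrison quadratic (tight-binding) equation.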

[8] = Balb/c mice, single oral dose 25 mg/kg
[9] = human pooled liver microsomes 0.5 mg/mL, 1 μM test compound
[10] = mouse pooled liver microsomes 0.5 mg/mL, 1 μM test compound
[11] = rat pooled liver microsomes 0.5 mg/mL, 1 μM test compound
[12] = 4 hours after single oral 25 mg/kg, Balb/c mice, ±SEM, n=2, nd = below 0.1 μM

Plasma life time (time until the compound becomes undetectable) [1, 8] [h]	Clint (estimated intrinsic clearance), Human [2, 9] [mL/min/kg body weight]	Clhep (hepatic clearance), Human [2] [mL/min/kg body weight]	Clint (estimated intrinsic clearance), Mouse [3, 10] [mL/min/kg body weight]	Clhep (hepatic clearance), Mouse [3] [mL/min/kg body weight]	Clhep (hepatic clearance), Rat [4] [mL/min/kg body weight]	Clint (estimated intrinsic clearance), Rat [4, 11] [mL/min/kg body weight]	Molecule	further results
<10	20.9	10.5	34.2	24.8	46.9	142	O=C(N[C@@H](Cn1ccnc1)c1ccc(-c2ccccc2)cc1Cl)c1ccc(-c2nnc(-c3ccccc3)o2)cc1 [Compound 4, (R)-N-(1-(3-Chloro-[1,1´-biphenyl]-4-yl)-2-(1H-imidazol-1-yl)ethyl)-4-(5-phenyl-1,3,4-oxadiazol-2-yl)benzamide]	Plasma Cp, max ([1]; Balb/c mice, single oral dose 25 mg/kg, nd = below 0.1 μM (detection limit)): 28 µM
<16	21.2	10.6	220	63.9	45.6	131	[2H]c1c([2H])c([2H])c(-c2ccc([C@H](Cn3ccnc3)NC(=O)c3ccc(-c4nnc(-c5ccccc5)o4)cc3)c(Cl)c2)c([2H])c1[2H] [Compound 5, (R)-N-(1-(3-Chloro-[1,1´-biphenyl]-4-yl-2´,3´,4´,5´,6´-d5)-2-(1H-imidazol-1-yl)ethyl)-4-(5-phenyl-1,3,4-oxadiazol-2-yl)benzamide]	concentration at 4 h ([1]; blood): 4 ± 2 µM; concentration at 4 h ([1]; brain): 0.2 µM; concentration at 4 h ([1]; heart): 3 ± 0.5 µM; concentration at 4 h ([1]; lung): 26 ± 4 µM; Cp,max, fold lower (vs compound 4) ([1]; single oral 25 mg/kg): 2 fold
	11.6	7.46	127	52.6	31.7	58.1	CS(=O)(=O)c1ccc(-c2ccc([C@H](Cn3ccnc3)NC(=O)c3ccc(-c4nnc(-c5ccccc5)o4)cc3)c(Cl)c2)cc1 [Compound 6, (R)-N-(1-(3-Chloro-4´-(methylsulfonyl)-[1,1´-biphenyl]-4-yl)-2-(1H-imidazol-1-yl)ethyl)-4-(5-phenyl-1,3,4-oxadiazol-2-yl)benzamide]	Oral bioavailability ([1]; single oral 25 mg/kg, no trace in plasma or tissues except intestine): not orally bioavailable
	16.5	9.24	87.7	44.4	33.5	64.3	O=C(N[C@@H](Cn1ccnc1)c1ccc(Cl)cc1Cl)c1ccc(-c2nnc(-c3ccc(OCC(F)(F)F)cc3F)o2)cc1 [Compound 8, (R)-N-(1-(2,4-Dichlorophenyl)-2-(1H-imidazol-1-yl)ethyl)-4-(5-(2-fluoro-4-(2,2,2-trifluoroethoxy)phenyl)-1,3,4-oxadiazol-2-yl)benzamide]	
	13.9	8.35	59.8	35.9	23.6	35.5	O=C(N[C@@H](Cn1ccnc1)c1ccc(-c2ccc(F)cc2)cc1Cl)c1ccc(-c2nnc(-c3ccccc3)o2)cc1 [VFV-Cl, (R)-N-(1-(3-Chloro-4´-fluoro-[1,1´-biphenyl]-4-yl)-2-(1H-imidazol-1-yl)ethyl)-4-(5-phenyl-1,3,4-oxadiazol-2-yl)benzamide]	Increase of concentrations in tissues at 50 mg/kg ([1]; 50 mg/kg vs 25 mg/kg, data not shown): about 1.5 fold; Metabolism ([M+34] metabolite) when extracted from mice plasma ([1]; 3 and 10 h after single oral 25 mg/kg, HPLC (Figure 4)): almost no metabolism

More lines, now with the values behind:

Molecule	Plasma life time (time until the compound becomes undetectable) [1, 8] [h]	Clint (estimated intrinsic clearance), Human [2, 9] [mL/min/kg body weight]	Clhep (hepatic clearance), Human [2] [mL/min/kg body weight]	Clint (estimated intrinsic clearance), Mouse [3, 10] [mL/min/kg body weight]	Clhep (hepatic clearance), Mouse [3] [mL/min/kg body weight]	Clhep (hepatic clearance), Rat [4] [mL/min/kg body weight]	Clint (estimated intrinsic clearance), Rat [4, 11] [mL/min/kg body weight]	further results
O=C(N[C@@H](Cn1ccnc1)c1ccc(-c2ccc(F)cc2)cc1Cl)c1ccc(-c2nnc(-c3ccccn3)o2)cc1 [Compound 2, (R)-N-(1-(3-Chloro-4´-fluoro-[1,1´-biphenyl]-4-yl)-2-(1H-imidazol-1-yl)ethyl)-4-(5-(pyridin-2-yl)-1,3,4-oxadiazol-2-yl)benzamide]	10	22.3	10.8	105	48.4	20.8	29.7	
O=C(N[C@@H](Cn1ccnc1)c1c(F)cc(-c2ccc(F)cc2)cc1F)c1ccc(-c2nnc(-c3ccccc3)o2)cc1 [Compound 7, (R)-N-(2-(1H-Imidazol-1-yl)-1-(3,4´,5-trifluoro-[1,1′-biphenyl]-4-yl)ethyl)-4-(5-phenyl-1,3,4-oxadiazol-2-yl)benzamide]	>24	19.4	10.1	237	65.2	31.1	55.8	Inhibition of Y strain T. cruzi CYP51A enzymatic activity (Y strain T. cruzi CYP51A [5]): completely inhibited; Acute toxicity, clinical observation [6]: No detectable side effects; Apparent binding affinity to L. infantum CYP51 (L. infantum CYP51): low nanomolar concentration range; Apparent binding affinity to Y strain T. cruzi CYP51A (Y strain T. cruzi CYP51A [7]): low nanomolar concentration range
O=C(N[C@@H](Cn1ccnc1)c1ccc(Cl)cc1Cl)c1ccc(-c2nnc(-c3ccc(F)c(F)c3)o2)cc1 [Compound 9, (R)-N-(1-(2,4-Dichlorophenyl)-2-(1H-imidazol-1-yl)ethyl)-4-(5-(3,4-difluorophenyl)-1,3,4-oxadiazol-2-yl)benzamide]		7.53	5.54	55.8	34.5	21.4	30.9	Inhibition of Y strain T. cruzi CYP51A enzymatic activity (Y strain T. cruzi CYP51A [5]): stronger potency; Acute toxicity, clinical observation [6]: No detectable side effects; Apparent binding affinity to L. infantum CYP51 (L. infantum CYP51): low nanomolar concentration range; Apparent binding affinity to Y strain T. cruzi CYP51A (Y strain T. cruzi CYP51A [7]): low nanomolar concentration range
(R)-N-(1-(3-Chloro-4´-(trifluoromethyl)-[1,1´-biphenyl]-4-yl)-2-(1H-imidazol-1-yl)ethyl)-4-(5-(pyridin-4-yl)-1,3,4-oxadiazol-2-yl)benzamide [Compound 3]		23.5	11.1	99.0	47.1	29.9	52.3	Tissue distribution, Heart [1, 12]: 0.1 µM; Tissue distribution, Liver [1, 12]: 0.4 µM; Tissue distribution, Lung [1, 12]: 1 ± 1 µM; t½ (in vitro half-life), Human [2, 9]: 53 min; t½ (in vitro half-life), Mouse [3, 10]: 55 min; t½ (in vitro half-life), Rat [4, 11]: 54 min

— paper PMC6467724 (Journal of medicinal chemistry, 2018)
